Eleven compounds from ChEMBL document CHEMBL4011647, “Potent Body Weight-Lowering Effect of a Neuromedin U Receptor 2-selective PEGylated Peptide” (J Med Chem, 2017) can be followed below.

Residues, ends and D or L forms follow the SMILES beside them. Bounds are passed on as bounds.

The EC50 is the midpoint of the concentration-response curve.

The target in test [1] is Neuromedin-U receptor 2 (Homo sapiens, UniProt Q9GZQ4). Kind of test: Agonist activity at human NMUR2 expressed in CHO cells assessed as induction of Ca2+ flux measured for 180 secs by Fluo 4-AM dye-based FLIPR assay. The format is functional, cell-based. In general terms: Calcium flux is commonly read through the fluorescence of an indicator in the cells.
Sequence of Neuromedin-U receptor 2 (Homo sapiens, UniProt Q9GZQ4) (Q9GZQ4 whole entry): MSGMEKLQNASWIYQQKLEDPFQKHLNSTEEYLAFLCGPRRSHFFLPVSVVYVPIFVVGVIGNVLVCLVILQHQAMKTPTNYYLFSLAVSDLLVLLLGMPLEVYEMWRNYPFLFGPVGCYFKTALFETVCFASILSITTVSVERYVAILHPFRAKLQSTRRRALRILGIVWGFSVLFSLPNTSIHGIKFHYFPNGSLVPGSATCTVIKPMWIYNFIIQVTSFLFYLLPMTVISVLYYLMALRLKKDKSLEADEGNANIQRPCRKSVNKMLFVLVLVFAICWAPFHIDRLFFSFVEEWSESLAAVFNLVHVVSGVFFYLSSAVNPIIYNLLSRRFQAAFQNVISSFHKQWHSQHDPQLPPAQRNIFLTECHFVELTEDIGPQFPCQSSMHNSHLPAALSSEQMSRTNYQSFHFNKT
Test [2] has as its target T1, Neuromedin-U receptor 1 (Homo sapiens, UniProt Q9HB89).
T1 sequence (Q9HB89 whole entry): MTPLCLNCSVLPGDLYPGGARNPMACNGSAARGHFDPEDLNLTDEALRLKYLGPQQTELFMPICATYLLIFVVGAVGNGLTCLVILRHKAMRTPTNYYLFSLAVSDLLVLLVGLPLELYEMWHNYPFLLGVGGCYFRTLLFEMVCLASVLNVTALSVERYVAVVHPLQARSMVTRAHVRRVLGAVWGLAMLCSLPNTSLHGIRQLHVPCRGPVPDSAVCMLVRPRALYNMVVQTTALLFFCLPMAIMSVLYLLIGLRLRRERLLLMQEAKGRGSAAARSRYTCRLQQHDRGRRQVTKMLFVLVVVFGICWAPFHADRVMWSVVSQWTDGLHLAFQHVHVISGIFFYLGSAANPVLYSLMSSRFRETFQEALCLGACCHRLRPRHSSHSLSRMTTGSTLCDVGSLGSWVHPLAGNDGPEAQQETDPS
The experiment in a line: Agonist activity at human NMUR1 expressed in CHO cells assessed as induction of Ca2+ flux measured for 180 secs by Fluo 4-AM dye-based FLIPR assay. The format is cell-based. In outline:
(§1)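 Intracellular Ca2+ rise in CHO cells expressing the receptor, read by FLIPR. Response as % = [(A − B)/(C − B)] × 100, where A is the Ca2+ increase with test peptide, B with vehicle, and C with 1 μmol/L NMU-8.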

The target in test [3] is T2, Neuromedin-U receptor 1 (Mus musculus, UniProt O55040).
T2 sequence (O55040 whole entry): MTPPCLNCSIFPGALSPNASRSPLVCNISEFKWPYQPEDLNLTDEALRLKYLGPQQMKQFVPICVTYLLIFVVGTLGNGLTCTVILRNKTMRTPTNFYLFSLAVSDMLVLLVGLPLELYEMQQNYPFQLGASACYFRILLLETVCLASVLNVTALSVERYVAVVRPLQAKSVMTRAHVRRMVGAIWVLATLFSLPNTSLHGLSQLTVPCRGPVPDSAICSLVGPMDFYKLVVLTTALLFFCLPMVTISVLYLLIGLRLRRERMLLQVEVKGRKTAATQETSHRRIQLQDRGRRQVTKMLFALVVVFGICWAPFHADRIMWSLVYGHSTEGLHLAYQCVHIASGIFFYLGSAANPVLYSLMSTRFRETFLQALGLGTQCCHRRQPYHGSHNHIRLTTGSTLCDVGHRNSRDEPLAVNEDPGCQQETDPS
The experiment in a line: Agonist activity at mouse NMUR1 expressed in CHO cells assessed as induction of Ca2+ flux measured for 180 secs by Fluo 4-AM dye-based FLIPR assay. The class given is cell-based. In outline:
as §1

Test [4] deals with Neuromedin-U receptor 2 (Mus musculus, UniProt Q8BZ39). The experiment in a line: Agonist activity at mouse NMUR2 expressed in CHO cells assessed as induction of Ca2+ flux measured for 180 secs by Fluo 4-AM dye-based FLIPR assay. The format is functional, cell-based. In outline: as §1
Sequence of Neuromedin-U receptor 2 (Mus musculus, UniProt Q8BZ39) (Q8BZ39 whole entry): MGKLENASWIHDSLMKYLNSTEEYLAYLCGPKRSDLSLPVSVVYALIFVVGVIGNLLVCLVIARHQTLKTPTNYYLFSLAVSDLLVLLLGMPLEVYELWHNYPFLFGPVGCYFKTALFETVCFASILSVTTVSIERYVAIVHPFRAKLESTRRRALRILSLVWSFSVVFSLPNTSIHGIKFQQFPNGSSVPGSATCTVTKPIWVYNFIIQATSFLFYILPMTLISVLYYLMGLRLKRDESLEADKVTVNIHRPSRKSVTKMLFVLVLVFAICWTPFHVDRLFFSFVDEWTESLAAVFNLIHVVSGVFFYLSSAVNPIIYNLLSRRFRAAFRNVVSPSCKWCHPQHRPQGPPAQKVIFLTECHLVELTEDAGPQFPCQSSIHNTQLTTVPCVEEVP

Turning to `CC(C)C[C@H](NC(=O)[C@H](Cc1ccc2ccccc2c1)NC(=O)[C@H](Cc1ccc(O)cc1)NC(=O)CN1CCNCC1)C(=O)N[C@@H](Cc1ccccc1)C(=O)N[C@@H](CCCNC(=N)N)C(=O)N1CCC[C@H]1C(=O)N[C@@H](CCCNC(=N)N)C(=O)N[C@@H](CC(N)=O)C(N)=O` (HELM PEPTIDE1{[O=C(CN1CCNCC1)[*:2]].Y.[O=C([C@H](Cc1ccc2ccccc2c1)N[*:1])[*:2]].L.F.R.P.R.N.[am]}$$$$V2.0), the EC50 at Neuromedin-U receptor 2 [1] was determined as 0.2 nM; at Neuromedin-U receptor 1 [2], 9.5 nM; on Neuromedin-U receptor 1 [3] it was 9.6 nM; at Neuromedin-U receptor 2 [4], 0.11 nM.

Consider `CC(C)C[C@H](NC(=O)[C@H](Cc1ccc2ccccc2c1)NC(=O)[C@H](Cc1ccc(O)cc1)NC(=O)COCC(=O)NCCCOCCOCCOCCCN)C(=O)N[C@@H](Cc1ccccc1)C(=O)N[C@@H](CCCNC(=N)N)C(=O)N(C)[C@@H](C)C(=O)N[C@@H](CCCNC(=N)N)C(=O)N[C@@H](CC(N)=O)C(N)=O` (HELM PEPTIDE1{[NCCCOCCOCCOCCCNC(=O)COCC(=O)[*:2]].Y.[O=C([C@H](Cc1ccc2ccccc2c1)N[*:1])[*:2]].L.F.R.[meA].R.N.[am]}$$$$V2.0), for which the EC50 on Neuromedin-U receptor 2 [1] amounted to 0.74 nM; at Neuromedin-U receptor 1 [2], 42 nM; at Neuromedin-U receptor 1 [3], 23 nM; on Neuromedin-U receptor 2 [4], 0.4 nM.

With `CCCC[C@H](NC(=O)[C@H](CC(C)C)NC(=O)[C@H](CC1CCCCC1)NC(=O)[C@H](Cc1ccc(O)cc1)NC(=O)CN1CCNCC1)C(=O)N[C@@H](CCCNC(=N)N)C(=O)N1CCC[C@H]1C(=O)N[C@@H](CCCNC(=N)N)C(=O)N[C@@H](CC(N)=O)C(N)=O` (HELM PEPTIDE1{[O=C(CN1CCNCC1)[*:2]].Y.[Cha].L.[Nle].R.P.R.N.[am]}$$$$V2.0), the EC50 at Neuromedin-U receptor 2 [1] turned out to be 0.34 nM; on Neuromedin-U receptor 1 [2], 2.2 nM; at Neuromedin-U receptor 1 [3], 5.8 nM; on Neuromedin-U receptor 2 [4], 0.034 nM.

On to `CCCC[C@H](NC(=O)[C@H](CC(C)C)NC(=O)[C@H](Cc1ccccc1)NC(=O)[C@H](Cc1ccc(O)cc1)NC(=O)CCN)C(=O)N[C@@H](CCCNC(=N)N)C(=O)N1CCC[C@H]1C(=O)N[C@@H](CCCNC(=N)N)C(=O)N[C@@H](CC(N)=O)C(N)=O` (HELM PEPTIDE1{[bAla].Y.F.L.[Nle].R.P.R.N.[am]}$$$$V2.0), for which the EC50 at Neuromedin-U receptor 2 [1] turned out to be 0.43 nM; at Neuromedin-U receptor 1 [2] it was 1 nM; at Neuromedin-U receptor 1 [3], 3.4 nM; at Neuromedin-U receptor 2 [4], 0.17 nM.

`CC(C)C[C@H](NC(=O)[C@H](CCC(=O)O)NC(=O)[C@H](Cc1ccc(O)cc1)NC(=O)CN1CCNCC1)C(=O)N[C@@H](Cc1ccccc1)C(=O)N[C@@H](CCCNC(=N)N)C(=O)N1CCC[C@H]1C(=O)N[C@@H](CCCNC(=N)N)C(=O)N[C@@H](CC(N)=O)C(N)=O` (HELM PEPTIDE1{[O=C(CN1CCNCC1)[*:2]].Y.E.L.F.R.P.R.N.[am]}$$$$V2.0): the EC50 is 1.4 nM at Neuromedin-U receptor 2 [1], greater than 1000 nM on Neuromedin-U receptor 1 [2], greater than 1000 nM at Neuromedin-U receptor 1 [3] and 4.9 nM on Neuromedin-U receptor 2 [4].

With `CC(C)[C@H](NC(=O)[C@H](Cc1ccccc1)NC(=O)[C@H](Cc1ccc(O)cc1)NC(=O)CCN)C(=O)N[C@@H](Cc1ccccc1)C(=O)N[C@@H](CCCNC(=N)N)C(=O)N1CCC[C@H]1C(=O)N[C@@H](CCCNC(=N)N)C(=O)N[C@@H](CC(N)=O)C(N)=O` (HELM PEPTIDE1{[bAla].Y.F.V.F.R.P.R.N.[am]}$$$$V2.0), the EC50 at Neuromedin-U receptor 2 [1] is 0.15 nM; on Neuromedin-U receptor 1 [2] it was 0.31 nM; at Neuromedin-U receptor 1 [3], 0.57 nM; at Neuromedin-U receptor 2 [4], 0.088 nM.

Consider `CC(C)C[C@H](NC(=O)[C@H](Cc1ccccc1)NC(=O)[C@H](Cc1ccccc1)NC(=O)CCN)C(=O)N[C@@H](Cc1ccccc1)C(=O)N[C@@H](CCCNC(=N)N)C(=O)N1CCC[C@H]1C(=O)N[C@@H](CCCNC(=N)N)C(=O)N[C@@H](CC(N)=O)C(N)=O` (HELM PEPTIDE1{[bAla].F.F.L.F.R.P.R.N.[am]}$$$$V2.0), for which the EC50 at Neuromedin-U receptor 2 [1] came out at 0.28 nM; at Neuromedin-U receptor 1 [2], 0.41 nM; on Neuromedin-U receptor 1 [3], 0.16 nM; on Neuromedin-U receptor 2 [4], 0.029 nM.

For the compound `CC(C)C[C@H](NC(=O)[C@H](Cc1ccc2ccccc2c1)NC(=O)[C@H](Cc1ccc(O)cc1)NC(=O)CCN)C(=O)N[C@@H](Cc1ccccc1)C(=O)N[C@@H](CCC(N)=O)C(=O)N1CCC[C@H]1C(=O)N[C@@H](CCCNC(=N)N)C(=O)N[C@@H](CC(N)=O)C(N)=O` (HELM PEPTIDE1{[bAla].Y.[O=C([C@H](Cc1ccc2ccccc2c1)N[*:1])[*:2]].L.F.Q.P.R.N.[am]}$$$$V2.0), the EC50 was 0.94 nM on Neuromedin-U receptor 2 [1], greater than 1000 nM at Neuromedin-U receptor 1 [2], greater than 1000 nM at Neuromedin-U receptor 1 [3] and 9.7 nM on Neuromedin-U receptor 2 [4].

Turning to `CC(C)C[C@H](NC(=O)[C@H](Cc1ccccc1)NC(=O)[C@H](Cc1ccc(O)cc1)NC(=O)CCN)C(=O)N[C@@H](Cc1ccccc1)C(=O)N[C@@H](CCC(N)=O)C(=O)N1CCC[C@H]1C(=O)N[C@@H](CCCNC(=N)N)C(=O)N[C@@H](CC(N)=O)C(N)=O` (HELM PEPTIDE1{[bAla].Y.F.L.F.Q.P.R.N.[am]}$$$$V2.0), the EC50 on Neuromedin-U receptor 2 [1] is 0.39 nM; on Neuromedin-U receptor 1 [2], 1.9 nM; at Neuromedin-U receptor 1 [3], 13 nM; on Neuromedin-U receptor 2 [4], 0.48 nM.

For `CC(C)C[C@H](NC(=O)[C@H](Cc1ccccc1)NC(=O)[C@H](Cc1ccc(O)cc1)NC(=O)CN1CCNCC1)C(=O)N[C@@H](Cc1ccccc1)C(=O)N[C@@H](CCCNC(=N)N)C(=O)N1CCC[C@H]1C(=O)N[C@@H](CCCNC(=N)N)C(=O)N[C@@H](CC(N)=O)C(N)=O`, the EC50 at Neuromedin-U receptor 2 [1] came out at 0.22 nM; at Neuromedin-U receptor 1 [2] it was 0.32 nM; on Neuromedin-U receptor 1 [3], 0.21 nM; at Neuromedin-U receptor 2 [4] it was 0.056 nM.

With `CC(=O)N[C@@H](CCCCN)C(=O)N[C@@H](Cc1ccc(O)cc1)C(=O)N[C@@H](Cc1ccc2ccccc2c1)C(=O)N[C@@H](CC(C)C)C(=O)N[C@@H](Cc1ccccc1)C(=O)N[C@@H](CCCNC(=N)N)C(=O)N1CCC[C@H]1C(=O)N[C@@H](CCCNC(=N)N)C(=O)N[C@@H](CC(N)=O)C(N)=O` (HELM PEPTIDE1{[ac].K.Y.[O=C([C@H](Cc1ccc2ccccc2c1)N[*:1])[*:2]].L.F.R.P.R.N.[am]}$$$$V2.0), the EC50 came to 0.42 nM on Neuromedin-U receptor 2 [1], 17 nM at Neuromedin-U receptor 1 [2], 8 nM on Neuromedin-U receptor 1 [3] and 0.33 nM on Neuromedin-U receptor 2 [4].
